Bioassay records as filed in PubChem BioAssay.
Not all results are given here.
Apaf1 activ – activators of human Apaf-1 apoptosome, primary screen, biochemical, DEVD-Rh110 fluorescence, uHTS; AID 489031, 2010; activity change, negative = activation, % at 20 µM; hit rate 0.31% among 330,000; Apoptotic protease-activating factor 1 (Homo sapiens), O14727; Apaf-1 apoptosome caspase-3 activation; hits give low values;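 active = activity change at or below -40% at 20 µM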
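Assay system – biochemical Apaf-1 apoptosome reconstitution · Medium – 20 mM HEPES buffer, pH 7.5, containing CHAPS and BSA · Incubation – 30 min preincubation, 50 min reaction, room temperature · Measured by – Caspase-3-released Rh110 fluorescence, 540 nm emission, 480 nm excitation · Read-out – Caspase-3 cleavage activity downstream of Apaf-1 activation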
Rh110 interf act – Rh110 fluorescence interference by putative Apaf-1 activators, confirmation, artefact control for Apaf-1 activator project, biochemical, 20 µM. shares compounds with Apaf1 activ. quenched caspase reaction, Ex480/Em540. fluorescence interference (activity change), % at 20 µM, hits read low. 980 tested, under 10 active;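 active = mean activity change at or below -40% when tested at 20 µM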
Apaf-1 act conf2 – Apaf-1 activators, single-dose retest, confirmation, biochemical, fluorescence, DEVD-Rh110, 20 µM | hit rate 5% among 980 | reconstituted apoptosome caspase-3 activity; hits give low values | shares compounds with Apaf1 activ | AID 504617, 2011 | activity change, negative = activation, % at 20 µM;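 active = mean activity change at or below -40%, meaning activation of 40% or more, at 20 µM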
* marks the source's active call; other numbers are inactive results; · = no result given.

SMILES	Apaf1 activ	Rh110 interf act	Apaf-1 act conf2
O=C(O)C1CCCN(S(=O)(=O)c2ccc(-c3ccc(=O)[nH]n3)s2)C1 (centres undefined)	-350*	-5	10
CCCc1ccc2oc(C(=O)NCCc3nc(C(=O)OCC)cs3)c(C)c2c1	41	·	·
COC(=O)C1=C(C)N(Cc2ccccc2)C(=NCC(C)C)N[C@H]1c1cccc(C(F)(F)F)c1	58	·	·
CCOC(=O)c1ccc(N2CSC3=C(C#N)C(c4ccc(OC)cc4OC)CC(=O)N3C2)cc1 (centres undefined)	50	·	·
O=C(/C=C/c1ccoc1)c1ccccc1O	-134*	-1	9
O=C1C=C(Nc2ccccc2)c2ccccc2C1=O	92	·	·
C#CCOCCOCCOCCNc1nc(N2CCN(C(=O)CCCCCCCCCCNC(=O)[C@H](CO)n3cc(CCCSC)nn3)CC2)nc(N2CCN(C(=O)CCCCCCCCCCNC(=O)[C@H](CCCCN)n3cc(CCO)nn3)CC2)n1	74	·	·
